Bioassay records (PubChem)
This is a sample that favours compounds with a hit; in the whole collection about 5.6% have one here.
MPTP inh = mitochondrial permeability transition pore inhibitors, primary screen, biochemical, isolated mouse mitochondria, absorbance; Ca2+ swelling absorbance, 30 min; inhibition, % at 10 µM; 1.4% of 360,000 active; AID 602449, 2012;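 active means inhibition of 50% or more, scaled per plate between neutral and stimulator controls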;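 further: 0% = DMSO wells given calcium and 100% = 1 mM EGTA wells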
aDG glyco up = activators of alpha-DG glycosylation, primary screen, uHTS, Pro5-aDG cells, AlphaScreen; alpha-DG glycosylation AlphaScreen (IIH6); 0% Pro5, 100% B10-LARGE cell signal; 0.22% of 360,000 active; activation, % at 10 µM;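 active means activation of at least 8% versus controls, or a plate z-score of at least 8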;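 further: Pro5 are CHO cells carrying HIG-tagged alpha-DG that lacks glycosylation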
XBP1 UPR activ = activators of adaptive XBP1 UPR arm, primary screen, cell-based, CHO-XBP1 luciferase reporter, luminescence, uHTS; 0.33% of 330,000 active; IRE1-XBP1 UPR activation; percent of tunicamycin response, DMSO as zero; AID 463104, 2010; activation, % at 20 µM;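 active means versus positive control, 20 µM dose yields 30% or more activation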;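 further: 100% = tunicamycin at 10 µg/mL and 0% = DMSO only wells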
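Material – CHO cell line with stable XBP1 luciferase reporter · Buffer or medium – F12 plus 10% FBS · Compound – single point, 20 µM final compound, 1% DMSO · Schedule – 16-18 h cell attachment at 37 °C, then 6 h compound exposure · Signal – Steady-Glo luminescence read · Benchmarks – high control tunicamycin 10 µg/mL final, low control DMSO vehicle only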
NR3A LBD binder = binders of NR3A ligand-binding domain, primary screen, biophysical, differential scanning fluorimetry, uHTS; Tm shift relative to glycine control, % at 25 µM; NR3A LBD differential scanning fluorimetry, Tm shift; 0% = protein alone, 100% = glycine-bound protein; 2.5% of 340,000 active;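 active means melting temperature shift of at least 10% of the positive control shift, at one fixed dose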
UPR CHOP act = activators of apoptotic CHOP UPR arm, primary screen, cell-based, CHO-CHOP luciferase reporter, luminescence, uHTS | UPR activation; percent of tunicamycin response over DMSO baseline | activation, % at 10 µM | 0.34% of 330,000 active | AID 449763, 2010;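 active means at 10 µM dose, activation of 40% or more, normalized to positive control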;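 further: 100% = tunicamycin at 10 µg/mL and 0% = DMSO alone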
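Material: CHO-CHOP cells, stable luciferase reporter of PERK-eIF2a-CHOP signalling; quantity: 500 reporter cells seeded per well; buffer or medium: F12 medium containing 10% fetal bovine serum; compound: one dose, 10 µM in 0.5% DMSO; incubation: 6 h compound treatment, 37 °C; measured by: Steady-Glo luciferase luminescence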
CHOP inhibitor = inhibitors of CHOP promoter induction, primary screen, cell-based, unfolded protein response, luciferase reporter. CHO-K1 CHOP-promoter luciferase, tunicamycin-induced, 15-18 h. inhibition, % at 10 µM. 3.8% of 220,000 active. AID 2732, 2010;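 active means compounds that reduced the stress-induced luciferase reporter signal by more than about 70% of percent inhibition, limit read from the data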;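 further: 0% = tunicamycin plus vehicle and 100% = wells without tunicamycin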
* = called active by the depositor.

Screening O=C(Nc1ccc2c(c1)OCCO2)c1cccc(Cl)c1 returned MPTP inh -1, aDG glyco up 0, XBP1 UPR activ -1, NR3A LBD binder -22 and UPR CHOP act 8.
`COc1ccc(N2CCC(CNS(=O)(=O)c3cccc(C(F)(F)F)c3)C2)cc1` (stereo not given) gave MPTP inh 1, aDG glyco up 0, XBP1 UPR activ -6, NR3A LBD binder 0, UPR CHOP act -3 and CHOP inhibitor 74*.
Screening COc1cc(/C=C/c2nc3ccccc3c(=O)[nH]2)cc(Cl)c1O returned MPTP inh -1, aDG glyco up 0, XBP1 UPR activ -1, NR3A LBD binder 27* and UPR CHOP act 4.
COc1ccc(C(=O)CC(=O)c2ccccc2O)cc1 was read as MPTP inh -3, aDG glyco up 0, XBP1 UPR activ -5, NR3A LBD binder 3 and UPR CHOP act 6.
`O=C(COc1ccc(CO)cc1Cl)Nc1ccc(F)cc1` gave MPTP inh 2, aDG glyco up 0, XBP1 UPR activ 0, NR3A LBD binder 1, UPR CHOP act 3 and CHOP inhibitor 33.
For COC(=O)c1ccc(CC(=O)c2nc3ccccc3s2)cc1 the results were MPTP inh 26, aDG glyco up 0, XBP1 UPR activ -4, NR3A LBD binder -5, UPR CHOP act 4 and CHOP inhibitor -8.
Screening O=C(c1ccc(F)cc1)c1cnc(Nc2ccccc2)s1 returned MPTP inh 0, aDG glyco up 0, XBP1 UPR activ 6, NR3A LBD binder -2, UPR CHOP act 16 and CHOP inhibitor 61.
COc1ccc(OC)c(N(CC(=O)N2CCN(Cc3ccccc3)CC2)S(C)(=O)=O)c1 was read as MPTP inh 0, aDG glyco up 0, XBP1 UPR activ -2, NR3A LBD binder -1 and UPR CHOP act 1.
`CSc1cccc(NC(C)=O)c1` gave MPTP inh 0, aDG glyco up 0, XBP1 UPR activ -2, NR3A LBD binder -2, UPR CHOP act -1 and CHOP inhibitor 8.
For COc1ccc(-c2noc(CCCC(=O)O)n2)cc1 the results were MPTP inh -1, aDG glyco up 0, XBP1 UPR activ -5, NR3A LBD binder 0, UPR CHOP act -7 and CHOP inhibitor 84*.
For Cc1ccc2cc3cc(C(=O)NCc4ccc5c(c4)OCO5)oc3nc2c1 the results were MPTP inh -2, aDG glyco up 0, XBP1 UPR activ 1, NR3A LBD binder 3, UPR CHOP act 2 and CHOP inhibitor 68.
CCOc1ccc(-c2nnc(NC(=O)c3ccc(OCC(C)C)c(OC)c3)o2)cc1 was read as MPTP inh 1, aDG glyco up 0, XBP1 UPR activ 5, NR3A LBD binder -2, UPR CHOP act 4 and CHOP inhibitor 91*.
`CCc1ccc2oc(-c3cc(N)ccc3O)nc2c1` gave MPTP inh -3, aDG glyco up 0, XBP1 UPR activ -15, NR3A LBD binder -5, UPR CHOP act -8 and CHOP inhibitor 78*.
Screening O=C(CCCN1C(=O)/C(=C/c2cccs2)SC1=S)Nc1cccc(O)c1 returned MPTP inh 0, aDG glyco up 0, XBP1 UPR activ -2, NR3A LBD binder 14* and UPR CHOP act -1.
`CCOc1ccc(NC(=O)c2cc3ccccc3cc2O)cc1` gave MPTP inh 4, aDG glyco up 0, XBP1 UPR activ 3, NR3A LBD binder 5, UPR CHOP act 4 and CHOP inhibitor 75*.
For O=c1cc(N2CCC3(CC2)OCCO3)[nH]c(=O)n1C1CCCCC1 the results were MPTP inh 12, aDG glyco up 0, XBP1 UPR activ 3, NR3A LBD binder -1, UPR CHOP act 1 and CHOP inhibitor -23.
Screening NS(=O)(=O)c1ccc(N/N=C/c2ccccc2Br)cc1 returned MPTP inh 2, aDG glyco up 0, XBP1 UPR activ -2, NR3A LBD binder 14*, UPR CHOP act 23 and CHOP inhibitor 35.
Screening COc1ccc(NC(=O)N(C)C[C@H]2Oc3c(NC(=O)Nc4ccc(C(F)(F)F)cc4)cccc3C(=O)N([C@H](C)CO)C[C@@H]2C)cc1 returned MPTP inh 0, aDG glyco up 0, XBP1 UPR activ 4, NR3A LBD binder 16* and UPR CHOP act 6.
`CC(C)NC(=O)NC1C2CC3CC(C2)CC1C3` (stereo not given) gave MPTP inh 1, aDG glyco up 0, XBP1 UPR activ -4, NR3A LBD binder 13*, UPR CHOP act -2 and CHOP inhibitor 6.
Screening N#Cc1ccccc1NC(=O)CC1c2ccccc2Oc2ccccc21 returned MPTP inh 2, aDG glyco up 0, XBP1 UPR activ 2, NR3A LBD binder 13*, UPR CHOP act 1 and CHOP inhibitor 14.
Screening COc1ccc(Cl)cc1-c1n[nH]c(=S)n1C1CCCCC1 returned MPTP inh -1, aDG glyco up 0, XBP1 UPR activ -1, NR3A LBD binder 1, UPR CHOP act -1 and CHOP inhibitor 30.
`Cc1ccc2c(c1)C(=C(C#N)C#N)CCN2` gave MPTP inh 9, aDG glyco up 0 and NR3A LBD binder -12.
Screening Cc1ccccc1NCCC(=O)Nc1ccc(F)cc1 returned MPTP inh 2, aDG glyco up 0, XBP1 UPR activ 0, NR3A LBD binder 1 and UPR CHOP act -1.
CC(=O)NCC(=O)N(C)C(C(=O)Nc1ccc2c(c1)OCCO2)c1ccc(C)cc1 (stereo not given) was read as MPTP inh 1, aDG glyco up 0, XBP1 UPR activ -1, NR3A LBD binder 0, UPR CHOP act 1 and CHOP inhibitor 13.
Screening COc1ccc(C(=O)NC2CCCc3ccccc32)cc1OC1CCN(C(C)=O)CC1 (stereo not given) returned MPTP inh 0, aDG glyco up 0, XBP1 UPR activ -1, NR3A LBD binder -6 and UPR CHOP act 0.
`CCOc1ccc(CN(C)CC(=O)NCc2ccccc2Cl)cc1` gave MPTP inh 0, aDG glyco up 0, XBP1 UPR activ 0, NR3A LBD binder 1, UPR CHOP act 2 and CHOP inhibitor 16.
Screening CCOc1ccc(NC(=O)c2ccc(NS(=O)(=O)c3cccc4cccnc34)cc2)cc1 returned MPTP inh 0, aDG glyco up 0 and NR3A LBD binder 17*.
O=C(Nc1ccc(NC(=O)c2sc3ccccc3c2Cl)cc1)c1ccco1 was read as MPTP inh 0, aDG glyco up 0, XBP1 UPR activ -1, NR3A LBD binder 29*, UPR CHOP act 2 and CHOP inhibitor -17.
